As a reminder, the IC50 is the point on the concentration scale where inhibition reaches its midpoint. Low readings indicate inhibition by little substance, high ones a need for much substance.

Structures are written as SMILES. A value given as a limit tells only on which side of the number the result lay.

Consider 13 compounds from ChEMBL document CHEMBL1130017, “Rationally designed inhibitors of inosine monophosphate dehydrogenase” (J Med Chem, 1997).

One assay deals with T1, Inosine-5'-monophosphate dehydrogenase 2 (Homo sapiens, UniProt P12268). Description: Concentration required for 50% inhibition of human Inosine-5'-monophosphate dehydrogenase 2 using Spectrophotometric assay. The gist of the method:
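Human type II IMPDH, 25 nM final, added to start the reaction. Mix holds 50 µM IMP, 100 µM NAD and varying inhibitor in 0.1 M potassium phosphate pH 7.4, 0.1 M KCl, 3 mM EDTA, 1 mM DTT and 100 µg/mL BSA. NADH formation is followed by absorbance at 340 nm in 1 cm cells. Fractional activity relative to the uninhibited rate is taken against inhibitor concentration.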
For the compound `Cc1nc(O)c2ncn(C3O[C@@H](COP(=O)(O)O)[C@H](O)[C@@H]3O)c2n1` (stereo partly drawn), the half-inhibitory concentration (IC50) is over 1000 µM.

`O=P(O)(O)OC[C@@H]1OC(n2cnc3c(O)nc(C(F)(F)F)nc32)[C@@H](O)[C@H]1O` (stereo partly drawn) came in with an IC50 of over 1000 µM.

In turn, `O=c1[nH]c(CCl)nc2c1ncn2C1O[C@@H](COP(=O)(O)O)[C@H](O)[C@@H]1O` (stereo partly drawn) registered a half-inhibitory concentration (IC50) of 1.32 µM.

As for `C=Cc1nc2c(ncn2C2O[C@@H](COP(=O)(O)O)[C@H](O)[C@@H]2O)c(=O)[nH]1` (stereo partly drawn), the IC50 came to 1 µM.

On to `O=P(O)(O)OC[C@@H]1OC(n2cnc3c(O)nc(/C=C/c4ccccc4)nc32)[C@@H](O)[C@H]1O` (stereo partly drawn), for which the IC50 is 37 µM.

In the case of `O=c1[nH]c(CO)nc2c1ncn2C1O[C@@H](COP(=O)(O)O)[C@H](O)[C@@H]1O` (stereo partly drawn), the IC50 is 132 µM.

For the compound `O=P(O)(O)OC[C@@H]1OC(n2cnc3c(O)nc(C(F)F)nc32)[C@@H](O)[C@H]1O` (stereo partly drawn), the IC50 was over 1000 µM.

In turn, `O=c1[nH]c(CF)nc2c1ncn2C1O[C@@H](COP(=O)(O)O)[C@H](O)[C@@H]1O` (stereo partly drawn) came in with a half-inhibitory concentration (IC50) of 1.2 µM.

In the case of `O=P(O)(O)OC[C@@H]1OC(n2cnc3c(O)nc(C(O)O)nc32)[C@@H](O)[C@H]1O` (stereo partly drawn), the IC50 worked out at 0.44 µM.

In the case of `O=P(O)(O)OC[C@@H]1OC(n2cnc3c(O)nc(CCc4ccccc4)nc32)[C@@H](O)[C@H]1O` (stereo partly drawn), the concentration for half-maximal inhibition (IC50) is 460 µM.

For the next assay, the target named is T1, Inosine-5'-monophosphate dehydrogenase 2. Description: First order rate constant for inactivation of human Inosine-5'-monophosphate dehydrogenase 2. The gist of the method: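 Human type II IMPDH (2 µM) incubated at 23 °C with 20 µM compound (10-fold excess) in 0.1 M potassium phosphate pH 7.9, 0.5 M KCl, 3 mM EDTA, 10 mM DTT and 100 µg/mL BSA. Aliquots taken over time are assayed with 200 µM IMP and 400 µM NAD (8× Km). k_inact comes from a nonlinear first-order fit of remaining activity versus incubation time.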
In turn, `O=P(O)(O)OC[C@@H]1OC(n2cnc3c(O)nc(CCl)nc32)[C@@H](O)[C@H]1O` (stereo partly drawn) yielded a k obs of 0.0528 s⁻¹.

`C=Cc1nc(O)c2ncn(C3O[C@@H](COP(=O)(O)O)[C@H](O)[C@@H]3O)c2n1` (stereo partly drawn) gave a k obs of 0.0144 s⁻¹.

`O=P(O)(O)OC[C@@H]1OC(n2cnc3c(O)nc(CF)nc32)[C@@H](O)[C@H]1O` (stereo partly drawn): the k obs is 0.0164 s⁻¹.
